Experimental data as given in PubChem BioAssay.
Active and inactive are the calls of the source.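 The calls were made as follows, unless noted: active = GFP response above 150% of the DMSO level; inconclusive = fewer than 70 events counted for a yeast strain; inactive = the rest.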

Tests used:
[1] = hit retest on RPL19A-GFP reporter strain – cell-based, S. cerevisiae, flow cytometry, cherry picks, mother/daughter gates, confirmation (AID 2270;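 active = GFP response below 50% of the DMSO control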); details: 3 h, at 10 µM, stronger effect = lower value, 100 = same GFP as DMSO wells
[2] = yeast TOR pathway reporter LAP4-GFP change – cell-based, cherry picks, flow cytometry, mother/daughter gates, confirmation (AID 2271;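 active = GFP response above 150% of the DMSO control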;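 also: ratio of sample to DMSO plate mean so 100% equals DMSO level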); details: S. cerevisiae LAP4-GFP strain, 3 h, at 10 µM, stronger effect = higher value, 100 means same as DMSO control
Procedure, shortened: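 System: Alexa 633-stained baker's yeast GFP-fusion strain / Medium: synthetic complete (SC) yeast growth medium / Doses: compound at 10 µM, single point / Times: 3 h treatment at 30 °C with rotation / Detection: HT flow cytometry, GFP fluorescence channel / Benchmarks: DMSO-only negative wells, rapamycin 400 ng/mL positive wells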

[3] = TOR pathway reporter MEP2-GFP, retest of hits – S. cerevisiae, flow cytometry GFP, cherry picks, confirmation (AID 2272;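 active = GFP response above 150% of the DMSO control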;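 also: ratio of well signal to plate DMSO mean so 100% equals DMSO level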); details: S. cerevisiae MEP2-GFP strain, 3 h, at 10 µM, stronger effect = higher value
[4] = yeast AGP1-GFP fluorescence change, single-dose – cell-based, flow cytometry, S. cerevisiae, cherry picks, confirmation (AID 2273);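 also: median GFP channel fluorescence over the whole cell population gate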; details: S. cerevisiae AGP1-GFP strain, 3 h, at 10 µM
[5] = TOR pathway CIT2 reporter hit retest – S. cerevisiae, GFP fusion, cherry picks, mother/daughter gates, confirmation (AID 2274); details: S. cerevisiae CIT2-GFP strain, flow cytometry, 3 h, at 10 µM, stronger effect = higher value
[6] = measured here: daughter cell gate
[7] = measured here: mother cell gate
[8] = measured here: daughter cell gate response
[9] = measured here: mother cell gate response

SMILES | GFP response vs DMSO [1] | GFP response vs DMSO [1, 6] [%] | GFP response vs DMSO [1, 7] [%] | GFP response relative to DMSO [2] | GFP response relative to DMSO [2, 8] [%] | GFP response relative to DMSO [2, 9] [%] | GFP response vs DMSO [3] | GFP response, % of DMSO [4] | GFP response, % of DMSO [5] | GFP response, % of DMSO [5, 6] [%] | GFP response, % of DMSO [5, 7] [%]
O=C(COc1ccc(OCc2ccccc2)cc1)NN=C1CCCC1 | 98% (inactive) | 98.4 | 97.1 | 107% (inactive) | 104 | 109 | 103% (inactive) | 99.5% (inactive) | 100% (inactive) | 101 | 99.3
CCOC(=O)c1ccc(N=Cc2nc(-c3ccccc3)oc2OC(C)=O)cc1 | 104% (inactive) | 105 | 101 | 154% (active) | 138 | 170 | 96.8% (inactive) | 92.2% (inactive) | 93% (inactive) | 93.8 | 89.5
CC(=O)Nc1ccc(-c2csc(NC(=O)c3ccc(C)o3)n2)cc1 | 98.4% (inactive) | 98.1 | 99.8 | 97.9% (inactive) | 99.2 | 98.3 | 100% (inactive) | 98.3% (inactive) | 105% (inactive) | 106 | 104
Cc1nn(Cc2c(Cl)cccc2Cl)c(C)c1NC(=O)c1sc2ccccc2c1Cl | 94.8% (inactive) | 95.7 | 95.8 | 95.3% (inactive) | 93.6 | 98.5 | 99.5% (inactive) | 108% (inactive) | 104% (inactive) | 100 | 106
COC(=O)c1ccc(C2Nc3cccc4cccc(c34)N2)cc1 | 105% (inactive) | 102 | 106 | 129% (inactive) | 123 | 133 | 103% (inactive) | 92.8% (inactive) | 93% (inactive) | 90.2 | 93.2
O=C(COC(=O)/C=C/c1cccs1)Nc1nc(-c2ccccc2)cs1 | 101% (inactive) | 99.9 | 99.7 | 102% (inactive) | 101 | 101 | 105% (inactive) | 93.3% (inactive) | 99.7% (inactive) | 99.1 | 98.5
N/C(=N\OC(=O)c1cccc(Br)c1)c1ccccc1 | 97.2% (inactive) | 96.4 | 93.6 | 137% (inactive) | 123 | 143 | 105% (inactive) | 64.6% (inactive) | 140% (inactive) | 121 | 140
CCCCC1OC23CCCCC2C(C#N)(C(=N)O3)C1(C#N)C#N (stereo not drawn) | 101% (inactive) | 100 | 96.8 | 118% (inactive) | 117 | 111 | 176% (active) | 103% (inactive) | 119% (inactive) | 103 | 98.7
COc1cccc(N=Nc2ccc(O)c3ncccc23)c1 | 98.2% (inactive) | 97.4 | 98 | 224% (active) | 205 | 228 | 117% (inactive) | 91.3% (inactive) | 105% (inactive) | 106 | 99.7
O=[N+]([O-])c1cc(C(F)(F)F)ccc1NCCc1ccccn1 | 98.8% (inactive) | 99.3 | 99.7 | 96.5% (inactive) | 92.2 | 96.5 | 102% (inactive) | 98.9% (inactive) | 106% (inactive) | 106 | 106
Cc1cc(-n2nc(C)cc2C)n2ncc(-c3ccccc3)c2n1 | 105% (inactive) | 101 | 106 | 95.7% (inactive) | 95.9 | 96.2 | 103% (inactive) | 102% (inactive) | 97.3% (inactive) | 95.6 | 98.1
Cc1ccsc1C(=O)N(Cc1nnc(-c2ccccc2Cl)o1)C1CC1 | 95.8% (inactive) | 97.3 | 95.2 | 98.9% (inactive) | 96 | 100 | 103% (inactive) | 102% (inactive) | 100% (inactive) | 99.3 | 99.3
O=C(O)c1ccccc1C(=O)N1CCN(c2cccc(Cl)c2)CC1 | 97.2% (inactive) | 97 | 98.1 | 100% (inactive) | 97.9 | 96.5 | 97.5% (inactive) | 95.4% (inactive) | 96.4% (inactive) | 98.3 | 95.6
COc1cccc(C(=O)Nc2ccccc2)c1 | 98.2% (inactive) | 97.4 | 96.7 | 106% (inactive) | 102 | 106 | 105% (inactive) | 95.2% (inactive) | 94% (inactive) | 93.6 | 92.6
O=C1C=CC(=O)N1N(c1ccccc1)c1ccccc1 | 96.2% (inactive) | 90.7 | 87.1 | 209% (active) | 148 | 208 | 127% (inactive) | 114% (inactive) | 95.9% (inactive) | 88.9 | 79.8
O=C(O)c1ccc(SCc2cnc(Cl)s2)cc1 | 104% (inactive) | 96.7 | 103 | 116% (inactive) | 99 | 112 | 110% (inactive) | 114% (inactive) | 108% (inactive) | 101 | 104
COCc1cc(=O)[nH]c(SCCS(=O)(=O)c2ccc(Cl)cc2Cl)n1 | 110% (inactive) | 115 | 107 | 102% (inactive) | 100 | 105 | 100% (inactive) | 103% (inactive) | 119% (inactive) | 119 | 116

SMILES | GFP response vs DMSO [1] | GFP response vs DMSO [1, 6] [%] | GFP response vs DMSO [1, 7] [%] | GFP response relative to DMSO [2] | GFP response relative to DMSO [2, 8] [%] | GFP response relative to DMSO [2, 9] [%] | GFP response vs DMSO [3] | GFP response, % of DMSO [4] | GFP response, % of DMSO [5] | GFP response, % of DMSO [5, 6] [%] | GFP response, % of DMSO [5, 7] [%]
COc1cc(NC(=O)c2ccc(C)cc2)ccc1NC(=O)c1cc2ccccc2o1 | 95.4% (inactive) | 86 | 85.2 | 95.7% (inactive) | 91 | 91 | 99% (inactive) | 109% (inactive) | 100% (inactive) | 88.4 | 89.5
COc1ccc(-c2ccc(CCC(=O)O)o2)cc1 | 97% (inactive) | 95.1 | 96.1 | 126% (inactive) | 122 | 126 | 102% (inactive) | 86.3% (inactive) | 101% (inactive) | 97.2 | 101
COC(=O)Nc1c(-c2ccccc2)nc2ccccn12 | 99.4% (inactive) | 98.1 | 98.9 | 107% (inactive) | 106 | 105 | 98.3% (inactive) | 93.7% (inactive) | 101% (inactive) | 99.1 | 101
O=C(/C=C/c1ccc(-c2ccccc2[N+](=O)[O-])o1)c1ccc(Br)cc1 | 96.4% (inactive) | 97.6 | 96.7 | 121% (inactive) | 118 | 126 | 105% (inactive) | 94.1% (inactive) | 101% (inactive) | 105 | 99.7
CCCc1cc(=O)n(-c2nc3ccccc3s2)[nH]1 | 102% (inactive) | 102 | 101 | 101% (inactive) | 101 | 99.4 | 99% (inactive) | 104% (inactive) | 97.3% (inactive) | 97.4 | 96.8
CCOC(=O)Cc1csc(NC(=O)CSc2nnc(-c3ccc(C)cc3)o2)n1 | 101% (inactive) | 98.8 | 101 | 103% (inactive) | 101 | 101 | 104% (inactive) | 104% (inactive) | 104% (inactive) | 98.3 | 105
COc1ccc(OC(=O)c2cc(S(=O)(=O)N3CCCC3)ccc2Cl)cc1 | 97.6% (inactive) | 96.9 | 97.2 | 97.9% (inactive) | 99.2 | 97.2 | 98.3% (inactive) | 94.3% (inactive) | 101% (inactive) | 103 | 101
O=C(NCC(c1ccc(F)cc1)N1CCOCC1)c1cc(F)c(F)c(F)c1F (stereo not drawn) | 100% (inactive) | 99.6 | 101 | 102% (inactive) | 102 | 102 | 101% (inactive) | 102% (inactive) | 102% (inactive) | 101 | 101
COc1ccc(CC2=C(O)c3ccccc3C(=O)C2=O)cc1 | 95.1% (inactive) | 91.3 | 96.1 | 129% (inactive) | 113 | 135 | 97.2% (inactive) | 97% (inactive) | 80.6% (inactive) | 81.6 | 80.4
CCOC(=O)c1cnn(-c2cc(C)nc3c(-c4ccccc4)cnn23)c1N | 96.7% (inactive) | 98.1 | 95.4 | 92.9% (inactive) | 92.9 | 94.4 | 103% (inactive) | 89.3% (inactive) | 98.6% (inactive) | 97.6 | 98.2
Cc1cccc(/C(N)=N/OC(=O)C23CC4CC(CC(C4)C2)C3)c1 | 102% (inactive) | 101 | 101 | 113% (inactive) | 108 | 119 | 108% (inactive) | 85% (inactive) | 123% (inactive) | 111 | 127
Cc1nn2c(NCCCN3CCOCC3)c3c(nc2c1-c1ccccc1)CCC3 | 101% (inactive) | 102 | 101 | 98.2% (inactive) | 97.5 | 98.4 | 99% (inactive) | 103% (inactive) | 100% (inactive) | 101 | 101
COc1cccc(C(=O)Nc2ccc(NC(=O)c3cc4ccccc4o3)c(OC)c2)c1 | 100% (inactive) | 98.1 | 103 | 89% (inactive) | 92.5 | 89 | 102% (inactive) | 95% (inactive) | 108% (inactive) | 105 | 111
COc1ccc(C2CC(=O)C(C(c3ccc(O)cc3)C3C(=O)CC(c4ccc(OC)cc4)CC3=O)C(=O)C2)cc1 (stereo not drawn) | 100% (inactive) | 101 | 101 | 93.7% (inactive) | 92 | 92 | 96.6% (inactive) | 101% (inactive) | 110% (inactive) | 110 | 109
Cc1ccccc1OC1CCN(C(=O)C2CCC(=O)N(C3CCCC3)C2)CC1 (stereo not drawn) | 97.6% (inactive) | 98.4 | 97.7 | 101% (inactive) | 99.2 | 99.3 | 105% (inactive) | 96.6% (inactive) | 95.5% (inactive) | 95.4 | 95
O=C(/C(=C/O)N=Nc1ccc(Cl)cc1)c1ccncc1 | 101% (inactive) | 99.3 | 98.8 | 111% (inactive) | 101 | 115 | 132% (inactive) | 101% (inactive) | 90.3% (inactive) | 88.7 | 88.2
